Experimental data of several laboratories.
Lines come from different studies, so protocols differ.
Cell line: PC-3
Observed: cell growth or viability

With `CN(C)c1cccc2c(S(=O)(=O)NCCCCN=C=S)cccc12` the IC50 was 16.8 µM (MTT; 24 h).
With `COc1cc(C(=O)c2nc(-c3cccc4c3CC(=O)N4)c[nH]2)cc(OC)c1OC` the IC50 was 0.0186 µM (MTS; 72 h).
The IC50 of `CC1=CC(=O)C(C(C)C)=CC1=O` is reported as 12.8 µM (SRB; 48 h).
`NS(=O)(=O)c1ccc(-n2nc(C(=O)NN=Cc3cccnc3)cc2-c2ccccc2)cc1` gave an IC50 of 38.6 µM (fluorescence; 48 h).
With `COc1cc(C(=O)c2nc(-c3cccc4[nH]ccc34)cs2)cc(OC)c1OC` the IC50 was 0.0065 µM (MTS; 72 h).
With `O=C1/C(=C/c2ccc3ccccc3c2O)NC(=S)N1c1ccccc1` the IC50 was 6.04 µg/mL (MTT).
For `O=P1(c2ccccc2)CCCCC1`, the IC50 was > 100 µM (MTT; 72 h).
With `COc1cc(C(=O)c2nc(-c3ccncc3)c[nH]2)cc(OC)c1OC` the IC50 was > 1 µM (MTS; 72 h).
With `CC1(P2(=O)CCCCC2)C=CCC=C1` the IC50 was > 100 µM (MTT; 72 h).
For `CC(=NNC(=O)c1cc(-c2ccccc2)n(-c2ccc(S(N)(=O)=O)cc2)n1)c1ccc(C)cc1`, the IC50 was 19.2 µM (fluorescence; 48 h).
The IC50 of `COc1cc(C(=O)c2nc(-c3ccsc3)c[nH]2)cc(OC)c1OC` is reported as 0.0873 µM (MTS; 72 h).
The IC50 of `NS(=O)(=O)c1ccc(-n2nc(C(=O)NN=Cc3ccc(O)cc3)cc2-c2ccccc2)cc1` is reported as 17.2 µM (fluorescence; 48 h).
`COc1cc(C(=O)c2nc(-c3cccc4[nH]ccc34)c[nH]2)cc2c1OC=CO2` has an IC50 of 0.0102 µM (MTS; 72 h).
The IC50 of `CC(=O)O[C@H]1[C@H](OC(C)=O)[C@@H](Nc2cc3cccnc3c3ncccc23)OC[C@@H]1OC(C)=O` is reported as 1.4 µM (MTT; 48 h, dark).
For `NS(=O)(=O)c1ccc(-n2nc(C(=O)NN3C(=O)c4ccccc4C3=O)cc2-c2ccccc2)cc1`, the IC50 was 54.4 µM (fluorescence; 48 h).
With `O=P1(C2CCCCC2)CCCCC1` the IC50 was 64.5 µM (MTT; 72 h).
`NS(=O)(=O)c1ccc(-n2nc(C(=O)NN3C(=O)CCC3=O)cc2-c2ccccc2)cc1` has an IC50 of 36.2 µM (fluorescence; 48 h).
`CC(=O)O[C@H]1C(=O)[C@@]2(C)[C@H]([C@H](OC(=O)c3ccccc3)[C@]3(O)C[C@H](OC(=O)[C@H](O)[C@@H](NC(=O)c4ccccc4)c4ccccc4)C(C)=C1C3(C)C)[C@]1(OC(C)=O)CO[C@@H]1C[C@@H]2O` gave an IC50 of 0.0004 µM (MTS; 72 h).
For `Nc1cc2cccnc2c2ncccc12`, the IC50 was 6.2 µM (MTT; 48 h, dark).
